# Paper PMC4547606 (Bioorganic & medicinal chemistry, 2015)
# “And” between values parts separate entries of the source, which are not always exact repeats. Equal values may be shown once.
# Legend:
# human CB2 receptor = human CB2 receptor (Homo sapiens, UniProt P34972); assay: CB2 calcium mobilization assay, antagonist screen at 10 μM; format: cell-based; conditions: read-out: CB2 % Inhibition of CP55,940, compound at 10 μM; percent inhibition of CP55,940 EC80 (100 nM); mean ± SEM, at least two independent experiments in duplicate
# Sequence of human CB2 receptor (P34972 whole entry): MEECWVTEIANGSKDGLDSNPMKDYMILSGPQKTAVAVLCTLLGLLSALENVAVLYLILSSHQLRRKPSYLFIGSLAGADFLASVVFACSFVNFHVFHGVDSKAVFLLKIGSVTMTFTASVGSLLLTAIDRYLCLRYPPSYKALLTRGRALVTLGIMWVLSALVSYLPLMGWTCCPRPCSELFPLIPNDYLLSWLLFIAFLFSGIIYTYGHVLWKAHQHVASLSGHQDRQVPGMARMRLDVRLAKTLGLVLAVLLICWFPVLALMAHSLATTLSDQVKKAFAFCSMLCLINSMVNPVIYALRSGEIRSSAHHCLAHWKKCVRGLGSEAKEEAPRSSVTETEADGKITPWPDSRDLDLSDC
# human CB1 receptor [1] = target: T1, human CB1 receptor (Homo sapiens, UniProt P21554); assay: CB1 calcium mobilization assay, modulation experiments; format: cell-based; conditions: Figure 2
# T1 sequence (P21554 whole entry): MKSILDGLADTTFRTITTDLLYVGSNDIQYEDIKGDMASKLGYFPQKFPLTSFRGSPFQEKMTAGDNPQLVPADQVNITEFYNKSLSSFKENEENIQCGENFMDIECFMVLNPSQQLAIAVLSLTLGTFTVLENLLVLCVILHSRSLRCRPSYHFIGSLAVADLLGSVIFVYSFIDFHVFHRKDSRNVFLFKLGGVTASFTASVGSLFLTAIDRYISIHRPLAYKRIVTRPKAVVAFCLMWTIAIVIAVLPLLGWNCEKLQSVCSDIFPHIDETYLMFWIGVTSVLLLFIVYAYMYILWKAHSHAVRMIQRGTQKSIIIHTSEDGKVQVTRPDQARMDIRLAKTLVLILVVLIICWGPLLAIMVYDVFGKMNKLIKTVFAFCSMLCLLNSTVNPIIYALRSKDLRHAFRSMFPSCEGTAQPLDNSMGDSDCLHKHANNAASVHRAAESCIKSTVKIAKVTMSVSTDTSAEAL
# Summary of the method: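 CHO-RD-HGA16 cells stably expressing human CB1, plated the day before and kept overnight at 37°C, 5% CO2. Loaded with Calcium 5 dye for 45 min at 37°C in HBSS, 20 mM HEPES, 2.5 mM probenecid, pH 7.4. Pre-treated 15 min at 37°C with one test compound concentration, then serial CP55,940 dilutions added at 10 s. Fluorescence read every 1 s for 90 s.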
# mice = conditions: cited from earlier work
# rats [2] = conditions: cited from earlier work
# rats [3] = conditions: cited from earlier work; remark: listed apart in the source
# over forty GPCRs = conditions: including GPCRs commonly involved in drug addictions; cited from earlier work
# human CB1 receptor [4] = target: T1, human CB1 receptor; assay: CB1 calcium mobilization assay, antagonist; format: cell-based; conditions: ratio of CB1 IC50 values
# Summary of the method: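 CHO-RD-HGA16 cells stably expressing human CB1 were plated overnight (37°C, 5% CO2), then Calcium 5 dye-loaded for 45 min at 37°C in HBSS/20 mM HEPES/2.5 mM probenecid, pH 7.4. Test compound dilutions were pre-incubated 15 min at 37°C. CP55,940 at EC80 was added at 10 s, and fluorescence was read every 1 s for 90 s. IC50 came from three-parameter logistic fits; at least three independent experiments in duplicate.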
SMILES,inhibition at 10 µM (human CB2 receptor) [%],also measured
"CCc1c(C(=O)NCCc2ccc(N(C)C)cc2)[nH]c2ccc(Cl)cc12 [Compound 16, 5-Chloro-N-{2-[4-(dimethylamino)phenyl]ethyl}-3-ethyl-1H-indole-2-carboxamide]",-12.7 ± 2.8,–
"CCCCCCNc1ccc(CCNC(=O)c2[nH]c3ccc(Cl)cc3c2CC)cc1 [Compound 19, 5-Chloro-N-{2-[4-(hexylamino)phenyl]ethyl}-3-ethyl-1H-indole-2-carboxamide]",-35 ± 4.6,–
"CCc1c(C(=O)N2CCN(c3ccc(Cl)cc3)CC2)[nH]c2ccc(Cl)cc12 [Compound 37, 5-Chloro-2-[4-(4-chlorophenyl)piperazine-1-carbonyl]-3-ethyl-1H-indole]",-31.1 ± 18.8,–
"CCc1c(C(=O)N2CCN(c3ccccc3)CC2)[nH]c2ccc(Cl)cc12 [Compound 36, 5-Chloro-3-ethyl-2-(4-phenylpiperazine-1-carbonyl)-1H-indole]",-28 ± 25.9,–
"CCc1c(C(=O)Nc2cccc(-c3cccc(N(C)C)n3)c2)[nH]c2ccc(Cl)cc12 [Compound 35, 5-Chloro-N-{3-[6-(dimethylamino)pyridin-2-yl]phenyl}-3-ethyl-1H-indole-2-carboxamide]",-19.2 ± 11.5,–
"CCc1c(C(=O)NCCc2ccc(C(C)(C)C)cc2)[nH]c2ccc(Cl)cc12 [Compound 27, 5-Chloro-N-[2-(4-tert-butylphenyl)ethyl]-3-ethyl-1H-indole-2-carboxamide]",-18 ± 35.4,–
"CCc1c(C(=O)NCCc2ccc(N3CCCCC3)cc2)[nH]c2ccc(Cl)cc12 [Compound 1, Org27569]",-16.4 ± 1.8,"Effect on Emax of agonist CP55,940 (human CB1 receptor [1]): dose-dependently decreased the Emax; Anorectic effect, mechanism (mice): anorectic effect through non-CB1 specific mechanisms; Effect on CB1 agonist-induced effects (antinociception, catalepsy, hypothermia) (mice): did not enhance or block; Effect in catalepsy and antinociception (rats [2]): negative results; Effect on hypothermic effects of CB1 receptor agonists CP55940 and anandamide (rats [2]): attenuated the hypothermic effects; Cue- and drug-induced reinstatement of cocaine- and methamphetamine-seeking behavior (rats [3]): dose-related attenuation; Pharmacological selectivity against over forty GPCRs (over forty GPCRs): high pharmacological selectivity"
"CCc1c(C(=O)NCCc2ccc(OC)cc2)[nH]c2ccc(Cl)cc12 [Compound 26, 5-Chloro-N-[2-(4-methoxyphenyl)ethyl]-3-ethyl-1H-indole-2-carboxamide]",-11.2 ± 19.6,–
"CCCN(CCC)c1ccc(CCNC(=O)c2[nH]c3ccc(Cl)cc3c2CC)cc1 [Compound 18, 5-Chloro-N-{2-[4-(dipropylamino)phenyl]ethyl}-3-ethyl-1H-indole-2-carboxamide]",-37.4 ± 6.8,–
"CCc1c(C(=O)NCCc2ccc(N(CC)CC)cc2)[nH]c2ccc(Cl)cc12 [Compound 17, 5-Chloro-N-{2-[4-(diethylamino)phenyl]ethyl}-3-ethyl-1H-indole-2-carboxamide]",–,fold more potent than compound 1 (CB1 IC50) (human CB1 receptor [4]): 2 fold
"CCN(CC)c1ccc(CCNC(=O)c2[nH]c3ccc(F)cc3c2C)cc1 [Compound 43, 5-Fluoro-N-{2-[4-(diethylamino)phenyl]ethyl}-3-methyl-1H-indole-2-carboxamide]",-21.8 ± 6.5,–
"CCc1c(C(=O)NCCc2ccc(N(C)C)cc2)[nH]c2ccc(F)cc12 [Compound 3, Org27759, reference compound]",-20.4 ± 2.4,"Effect on Emax of agonist CP55,940 (human CB1 receptor [1]): dose-dependently decreased the Emax"
"CCN(CC)c1ccc(CCNC(=O)c2cc3cc(Cl)ccc3[nH]2)cc1 [Compound 45, 5-Chloro-N-{2-[4-(diethylamino)phenyl]ethyl}-1H-indole-2-carboxamide]",–,"fold more potent than compound 1 (CB1 IC50) (human CB1 receptor [4]): ~10 fold; fold more potent than compound 3 (CB1 IC50) (human CB1 receptor [4]): ~ 2.5 fold and 2.5 fold; fold more potent than compound 17 (CB1 IC50) (human CB1 receptor [4]): 6 fold; Effect on Emax of agonist CP55,940 (human CB1 receptor [1]): dose-dependently decreased the Emax"
"CCc1c(C(=O)NCCc2ccc(N3CCCCC3)cc2)[nH]c2ccc(F)cc12 [Compound 46, 5-Fluoro-3-ethyl-N-{2-[4-(piperidin-1-yl)phenyl]ethyl}-1H-indole-2-carboxamide]",-33.1 ± 16.3,–
"CCN(CC)c1ccc(CCNC(=O)c2cc3cc(F)ccc3[nH]2)cc1 [Compound 44, 5-Fluoro-N-{2-[4-(diethylamino)phenyl]ethyl}-1H-indole-2-carboxamide]",-23.8 ± 5.2,–
"CCc1c(C(=O)NCCc2ccc(N(CC)CC)cc2)[nH]c2ccc(F)cc12 [Compound 42, 5-Fluoro-N-{2-[4-(diethylamino)phenyl]ethyl}-3-ethyl-1H-indole-2-carboxamide]",-25.7 ± 10.7,–
